Source: ChEMBL document CHEMBL1148374 (J Med Chem, 2004)
Where a SMILES comes first, the peptide text is derived from it. [ ]: non-standard residue; d: D form. The star is where a group is joined. Tyr(Nα,Nα-allyl2) = C=CCN(CC=C)[C@@H](Cc1ccc(O)cc1)C(=O)*; Aib = CC(C)(N)C(=O)O

Experiments:
[1] = molecular target: Kappa-type opioid receptor (Homo sapiens) (UniProt P41145); experiment: Ability to inhibit agonist-stimulated (U69,593) [35S]GTP-gamma-S, binding, using cloned human Opioid receptor kappa 1 expressed in CHO cells; assay type: functional, cell-based
Sequence of Kappa-type opioid receptor (Homo sapiens) (P41145 whole entry): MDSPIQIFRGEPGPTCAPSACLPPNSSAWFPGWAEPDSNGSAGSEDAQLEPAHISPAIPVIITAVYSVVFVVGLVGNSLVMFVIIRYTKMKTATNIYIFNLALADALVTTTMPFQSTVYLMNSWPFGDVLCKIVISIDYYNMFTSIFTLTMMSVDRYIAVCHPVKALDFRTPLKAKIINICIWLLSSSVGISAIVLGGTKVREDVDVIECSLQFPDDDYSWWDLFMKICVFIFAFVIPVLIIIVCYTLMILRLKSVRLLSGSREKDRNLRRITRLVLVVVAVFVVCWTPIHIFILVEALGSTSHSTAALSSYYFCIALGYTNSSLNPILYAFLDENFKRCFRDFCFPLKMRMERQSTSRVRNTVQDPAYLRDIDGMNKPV
Outline: (§1)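 Agonist dose-response curves in [35S]GTPγS binding were run with and without one fixed concentration of test compound, with 10 μM GDP final. Ke = [L]/((A'/A)−1), where A' and A are agonist EC50 with and without antagonist. Mean ± SE from at least three independent experiments.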

[2] = molecular target: T1, Delta-type opioid receptor (Homo sapiens, UniProt P41143); experiment: Efficacy at cloned human opioid receptor delta 1, expressed as percent of basal binding
T1 sequence (P41143 whole entry): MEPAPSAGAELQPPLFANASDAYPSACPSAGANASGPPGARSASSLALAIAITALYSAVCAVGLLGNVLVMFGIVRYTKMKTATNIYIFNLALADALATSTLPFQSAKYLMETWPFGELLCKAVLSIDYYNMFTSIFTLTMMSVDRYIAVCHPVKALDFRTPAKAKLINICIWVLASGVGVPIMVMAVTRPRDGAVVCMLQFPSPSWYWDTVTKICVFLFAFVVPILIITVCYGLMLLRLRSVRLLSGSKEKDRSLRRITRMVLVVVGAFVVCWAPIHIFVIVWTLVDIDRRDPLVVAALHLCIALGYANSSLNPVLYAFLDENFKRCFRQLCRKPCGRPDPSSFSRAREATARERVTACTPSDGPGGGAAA

[3] = molecular target: T1, Delta-type opioid receptor; experiment: Inverse agonist potency at cloned human opioid receptor delta 1; assay type: functional
[4] = molecular target: Opioid receptors; mu & delta (Homo sapiens) (UniProt P41143+P35372); experiment: Selectivity ratio of agonist stimulated [35S]GTP-gamma-S, binding in cloned human mu-opioid receptor versus delta-opioid receptor; assay type: functional
Sequence of Opioid receptors; mu & delta (Homo sapiens) (P35372 whole entry, looked up): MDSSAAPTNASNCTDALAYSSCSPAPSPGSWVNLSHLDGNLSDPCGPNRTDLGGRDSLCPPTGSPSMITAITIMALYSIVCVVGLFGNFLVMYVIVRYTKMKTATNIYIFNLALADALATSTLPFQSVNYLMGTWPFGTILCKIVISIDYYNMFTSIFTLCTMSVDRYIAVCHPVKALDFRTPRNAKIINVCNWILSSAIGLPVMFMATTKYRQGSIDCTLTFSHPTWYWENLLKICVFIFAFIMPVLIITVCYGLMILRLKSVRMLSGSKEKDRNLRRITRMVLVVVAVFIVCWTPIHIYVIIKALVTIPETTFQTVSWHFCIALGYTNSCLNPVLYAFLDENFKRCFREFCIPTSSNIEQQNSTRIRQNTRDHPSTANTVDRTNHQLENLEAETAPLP
Sequence of Opioid receptors; mu & delta (Homo sapiens) (P41143 whole entry, looked up): as the sequence (P41143 whole entry) above

[5] = molecular target: T1, Delta-type opioid receptor; experiment: [3H]-Cl-DPDPE competition binding assay using human cloned opioid receptor delta 1
[6] = molecular target: Mu-type opioid receptor (Homo sapiens) (UniProt P35372); experiment: Ability to inhibit agonist-stimulated (DAMGO) [35S]GTP-gamma-S, binding, using cloned human Opioid receptor mu 1expressed in CHO cells; assay type: functional, cell-based; outline: as §1
Sequence of Mu-type opioid receptor (Homo sapiens) (P35372 whole entry): as the sequence (P35372 whole entry, looked up) above

[7] = molecular target: T1, Delta-type opioid receptor; experiment: Ability to inhibit agonist-stimulated (DPDPE) [35S]GTP-gamma-S, binding, using cloned human opioid receptor delta 1 expressed in CHO cells; assay type: functional, cell-based; outline: as §1
[8] = molecular target: Opioid receptors; delta & kappa (Homo sapiens) (UniProt P41145+P41143); experiment: Selectivity ratio of agonist stimulated [35S]GTP-gamma-S, binding in cloned human kappa-opioid receptor versus delta-opioid receptor; assay type: functional
Sequence of Opioid receptors; delta & kappa (Homo sapiens) (P41143 whole entry, looked up): as the sequence (P41143 whole entry) above
Sequence of Opioid receptors; delta & kappa (Homo sapiens) (P41145 whole entry, looked up): as the sequence (P41145 whole entry) above

[9] = molecular target: T1, Delta-type opioid receptor; experiment: Inverse agonist potency at cloned human delta-opioid receptor; assay type: functional
[10] = molecular target: T1, Delta-type opioid receptor; experiment: Binding affinity towards opioid receptor delta 1 expressed in CHO cells was determined by using [3H]DPDPE as radioligand; assay type: cell-based

Structure (SMILES) | Ke [1] [nM] | Basal binding [2] [%] | IC50 [3] [nM] | Selectivity ratio [4] | Ki [5] [nM] | Ke [6] [nM] | Ke [7] [nM] | Selectivity ratio [8] | IC50 [9] [nM] | Ki [10] [nM]
CC1CN(CCCc2ccccc2)C2C[C@H](NC(=O)C3(c4ccccc4)CCCC3)CC1(c1cccc(O)c1)C2 (stereo partly drawn) | 5.51 | 78 | 15.2 | 9.5 | 9.3 | 40.3 | 4.24 | 1.3 |  | 
Cc1ccccc1/C=C/CN1CC[C@@](C)(c2cccc(O)c2)[C@@H](C)C1 |  | 76 | 2.8 |  |  |  |  |  |  | 
Oc1ccc2c3c1O[C@H]1c4[nH]c5ccccc5c4C[C@@]4(O)[C@@H](C2)N(CC2CC2)CC[C@]314 | 16.1 |  |  |  |  | 33 | 0.21 |  |  | 
CC1CN(CCCc2ccccc2)C2CC(NC(=O)C3(c4ccccc4)CCCC3)CC1(c1cccc(O)c1)C2 (racemic) | 3.52 |  |  | 22 | 2.1 | 12.2 | 0.55 | 6.4 | 2.4 | 
CC1CN(CCCc2ccccc2)C2C[C@@H](NC(=O)C3(c4ccccc4)CCCC3)CC1(c1cccc(O)c1)C2 (single isomer, unassigned; (+)) | 17.9 |  |  | 58 | 0.96 | 8.7 | 0.15 | 119 | 1.8 | 
C=CCN(CC=C)[C@@H](Cc1ccc(O)cc1)C(=O)NC(C)(C)C(=O)NC(C)(C)C(=O)N[C@@H](Cc1ccccc1)C(=O)N[C@@H](CC(C)C)C(=O)O ({Tyr(Nα,Nα-allyl2)}-[Aib][Aib]FL-OH) | 339 |  |  | 5.4 |  | 42 | 7.85 | 43 |  | 19.1
